According to ChEMBL document CHEMBL1158389, “Highly twisted adamantyl arotinoids: synthesis, antiproliferative effects and RXR transactivation profiles” (Eur J Med Chem, 2009):
Activity calls are given as the source filed them. No cut-off for these calls is given here.

Key:
A549 = assay: Antiproliferative activity against human A549 cells at 4 uM after 72 hrs by MTT assay; format: functional
How it was run: (§1)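 Epithelial cancer lines came from ATCC and were seeded the day before in complete medium: PC-3, SkOV3 and A549 at 3,000/well; MiaPaCa-2 and BxPC-3 at 4,000; T-47D and MDA-MB-468 at 5,000. Medium was switched to 0.5% FBS just before exposure to 4 μM. Read-out was MTT (4 h, 37 °C), SDS/HCl solubilisation, A595 minus cell-free blank. Growth inhibition was taken versus DMSO (≤0.1% v/v) controls, ≥2 experiments in triplicate.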

[1] = molecular target: T1, Retinoic acid receptor beta (Homo sapiens) (UniProt P10826); assay: Transactivation of Gal4-LBD fused human RARbeta (169 to 448) transfected in african green monkey CV1 cells assessed as luciferase activity at 2 uM after 6 hrs by Dual-light chemiluminescent assay; format: cell-based; settings: CV-1
T1 sequence (whole entry): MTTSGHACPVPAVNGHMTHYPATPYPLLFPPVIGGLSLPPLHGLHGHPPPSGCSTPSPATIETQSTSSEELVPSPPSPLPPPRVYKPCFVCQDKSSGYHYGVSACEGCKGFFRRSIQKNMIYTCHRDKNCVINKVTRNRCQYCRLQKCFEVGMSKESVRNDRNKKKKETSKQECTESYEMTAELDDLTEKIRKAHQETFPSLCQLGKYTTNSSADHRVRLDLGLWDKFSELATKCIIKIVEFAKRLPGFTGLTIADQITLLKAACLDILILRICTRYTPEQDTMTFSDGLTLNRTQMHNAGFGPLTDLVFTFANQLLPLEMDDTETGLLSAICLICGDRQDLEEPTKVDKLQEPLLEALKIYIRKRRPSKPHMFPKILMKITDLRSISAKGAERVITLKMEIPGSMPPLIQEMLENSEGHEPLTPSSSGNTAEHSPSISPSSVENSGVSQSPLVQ
How it was run: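 Transfected CV-1 cells carried Gal4-LBD constructs: hRARα 156–462, hRARβ 169–448, hRARγ 178–454 or mRXRα 218–467. Transfection used 10 ng Gal4-LBD, 100 ng UAS-luciferase and 25 ng β-gal vector. After 16 h the medium was changed to 5% charcoal-treated FBS. Cells were stimulated with 2 μM analog for 6 h (RARα, RARβ, RXRα) or 20 h (RARγ). Reference agonists were 1 μM atRA (RARα) and 1 μM 9cRA (RXRα). Luciferase and β-galactosidase were read by chemiluminescence.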

[2] = molecular target: T2, Retinoic acid receptor alpha (Homo sapiens) (UniProt P10276); assay: Transactivation of Gal4-LBD fused human RARalpha (156 to 454) transfected in african green monkey CV1 cells assessed as luciferase activity at 2 uM after 6 hrs by Dual-light chemiluminescent assay; format: cell-based; settings: CV-1
T2 sequence (whole entry): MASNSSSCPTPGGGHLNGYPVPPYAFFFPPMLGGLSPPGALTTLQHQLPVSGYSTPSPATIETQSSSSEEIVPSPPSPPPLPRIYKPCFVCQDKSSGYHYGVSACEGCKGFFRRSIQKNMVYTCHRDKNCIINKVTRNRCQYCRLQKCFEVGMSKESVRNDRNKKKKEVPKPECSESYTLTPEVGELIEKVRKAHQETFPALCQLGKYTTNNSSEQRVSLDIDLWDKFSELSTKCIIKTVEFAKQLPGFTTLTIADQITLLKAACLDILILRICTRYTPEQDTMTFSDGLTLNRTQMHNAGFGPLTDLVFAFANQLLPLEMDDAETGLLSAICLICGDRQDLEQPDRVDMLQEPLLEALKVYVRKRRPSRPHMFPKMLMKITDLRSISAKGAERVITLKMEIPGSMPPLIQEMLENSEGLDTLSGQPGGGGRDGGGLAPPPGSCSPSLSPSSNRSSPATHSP

MIA PaCa-2 = assay: Antiproliferative activity against human MIAPaCa2 cells at 4 uM after 48 hrs by MTT assay; format: functional; how it was run: as §1
PC-3 = assay: Antiproliferative activity against human PC3 cells at 4 uM after 48 hrs by MTT assay; format: functional; how it was run: as §1
Jurkat [3] = assay: Antiproliferative activity against human Jurkat T cells at 2 uM after 48 hrs by MTT assay; format: functional, cell-based
How it was run: (§2)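 Jurkat T cells were resuspended at 10^5 cells/mL in RPMI with 0.5% FBS (10,000/well) and seeded immediately before dosing at 62.5 nM–2 μM for two days. Viability was read by MTT (4 h, 37 °C), formazan dissolved in 10% SDS/10 mM HCl, A595 with cell-free background subtracted. Values are relative to DMSO controls (≤0.1% v/v); at least two experiments in triplicate.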

[4] = molecular target: T1, Retinoic acid receptor beta (Homo sapiens); assay: Inhibition of transactivation activity of Gal4-LBD fused human RARbeta (169 to 448) transfected in atRA-stimulated african green monkey CV1 cells at 4 uM after 6 hrs by Dual-light chemiluminescent assay; format: cell-based; settings: CV-1
How it was run: (§3)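 Gal4 DBD (1–147) was fused to hRARα (156–462) or hRARβ (169–448) LBD. CV-1 cells (20,000/well) were co-transfected with 10 ng Gal4-LBD, 100 ng UAS-luciferase and 25 ng β-gal vector. After 16 h the medium was replaced with medium containing 5% charcoal-treated FBS. Cells got atRA plus test compound at 10-, 40- or 200-fold excess (0.2, 0.8, 4 μM) for 6 h. Luciferase and β-galactosidase were read by chemiluminescence.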

[5] = molecular target: T2, Retinoic acid receptor alpha (Homo sapiens); assay: Inhibition of transactivation activity of Gal4-LBD fused human RARalpha (156 to 454) transfected in atRA-stimulated african green monkey CV1 cells at 0.2 uM after 6 hrs by Dual-light chemiluminescent assay; format: cell-based; settings: CV-1, 0.2 uM; how it was run: as §3
MDA-MB-468 = assay: Antiproliferative activity against human MDA-MB-468 cells at 4 uM after 48 hrs by MTT assay; format: functional; how it was run: as §1
BXPC-3 = assay: Antiproliferative activity against human BxPC3 cells at 4 uM after 48 hrs by MTT assay; format: functional; how it was run: as §1
Jurkat [6] = assay: Antiproliferative activity against human Jurkat T cells at 62.5 nM after 48 hrs by MTT assay; format: functional, cell-based; how it was run: as §2
T47D = assay: Antiproliferative activity against human T47D cells at 4 uM after 48 hrs by MTT assay; format: functional; how it was run: as §1
SK-OV-3 = assay: Antiproliferative activity against human SKOV3 cells at 4 uM after 48 hrs by MTT assay; format: functional; how it was run: as §1
[7] = molecular target: T3, Retinoic acid receptor gamma (Homo sapiens) (UniProt P13631); assay: Inhibition of transactivation activity of Gal4-LBD fused human RARgamma (178 to 454) transfected in atRA-stimulated african green monkey CV1 cells at 4 uM after 20 hrs by Dual-light chemiluminescent assay; settings: CV-1
T3 sequence (whole entry): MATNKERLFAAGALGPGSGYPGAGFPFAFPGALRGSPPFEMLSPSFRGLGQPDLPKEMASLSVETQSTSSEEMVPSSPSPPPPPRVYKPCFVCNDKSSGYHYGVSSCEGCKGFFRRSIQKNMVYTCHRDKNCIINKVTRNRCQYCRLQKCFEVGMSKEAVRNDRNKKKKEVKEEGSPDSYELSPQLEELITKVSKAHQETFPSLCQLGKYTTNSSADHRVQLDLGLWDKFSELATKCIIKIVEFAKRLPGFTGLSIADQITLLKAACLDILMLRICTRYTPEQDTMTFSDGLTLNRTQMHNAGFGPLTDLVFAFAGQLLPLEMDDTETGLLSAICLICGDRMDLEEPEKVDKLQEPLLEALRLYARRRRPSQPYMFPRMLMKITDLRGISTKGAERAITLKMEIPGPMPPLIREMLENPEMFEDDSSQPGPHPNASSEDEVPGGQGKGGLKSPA

[8] = molecular target: T3, Retinoic acid receptor gamma (Homo sapiens); assay: Inhibition of transactivation activity of Gal4-LBD fused human RARgamma (178 to 454) transfected in atRA-stimulated african green monkey CV1 cells after 20 hrs by Dual-light chemiluminescent assay; settings: CV-1
[9] = molecular target: T1, Retinoic acid receptor beta (Homo sapiens); assay: Inhibition of transactivation activity of Gal4-LBD fused human RARbeta (169 to 448) transfected in atRA-stimulated african green monkey CV1 cells after 6 hrs by Dual-light chemiluminescent assay; format: cell-based; settings: CV-1; how it was run: as §3
[10] = molecular target: T2, Retinoic acid receptor alpha (Homo sapiens); assay: Displacement of [3H]9cRA from RARalpha
[11] = molecular target: T1, Retinoic acid receptor beta (Homo sapiens); assay: Displacement of [3H]9cRA from RARbeta
[12] = molecular target: T3, Retinoic acid receptor gamma (Homo sapiens); assay: Displacement of [3H]9cRA from RARgamma
[13] = molecular target: T4, Retinoic acid receptor RXR-alpha (Homo sapiens) (UniProt P19793); assay: Displacement of [3H]9cRA from RXRalpha
T4 sequence (whole entry): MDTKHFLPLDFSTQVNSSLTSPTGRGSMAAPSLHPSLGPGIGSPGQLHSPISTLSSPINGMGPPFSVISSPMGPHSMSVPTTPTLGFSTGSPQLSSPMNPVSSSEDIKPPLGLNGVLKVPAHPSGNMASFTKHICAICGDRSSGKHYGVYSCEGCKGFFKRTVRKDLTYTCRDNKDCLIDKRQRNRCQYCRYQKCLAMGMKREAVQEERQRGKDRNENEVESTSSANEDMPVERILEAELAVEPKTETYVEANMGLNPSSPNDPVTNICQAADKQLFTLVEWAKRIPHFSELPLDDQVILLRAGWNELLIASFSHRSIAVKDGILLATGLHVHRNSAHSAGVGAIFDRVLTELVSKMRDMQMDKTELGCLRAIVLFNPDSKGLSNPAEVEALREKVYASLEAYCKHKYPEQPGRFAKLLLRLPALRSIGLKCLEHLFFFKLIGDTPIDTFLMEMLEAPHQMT

Jurkat [14] = assay: Induction of apoptosis in human Jurkat T cells assessed as induction of DEVDase activity at 1 uM after 4 hrs by fluorescence assay; format: functional, cell-based
How it was run: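 Jurkat cells (40,000/well, 10^6 cells/mL, RPMI with 0.5% FBS) were treated for 4 h; controls got 0.1% DMSO. Lysis was in CE buffer (PIPES pH 7, NP-40, cytochalasin B, protease inhibitors) for 30 min at 4 °C. Lysates were mixed with 2x caspase buffer (HEPES pH 7.4, CHAPS, sucrose) holding 100 μM Ac-DEVD-AFC and incubated at 37 °C for 30 min. AFC was read every 2 min, ex 390/em 510 nm.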

[15] = molecular target: T5, Retinoic acid receptor RXR-alpha (Mus musculus) (UniProt P28700); assay: Inhibition of Gal4-LBD fused mouse RXRalpha transactivation in african green monkey CV1 cells at 1 uM after 6 hrs by Dual-light chemiluminescent assay; format: cell-based; settings: CV-1
T5 sequence (whole entry): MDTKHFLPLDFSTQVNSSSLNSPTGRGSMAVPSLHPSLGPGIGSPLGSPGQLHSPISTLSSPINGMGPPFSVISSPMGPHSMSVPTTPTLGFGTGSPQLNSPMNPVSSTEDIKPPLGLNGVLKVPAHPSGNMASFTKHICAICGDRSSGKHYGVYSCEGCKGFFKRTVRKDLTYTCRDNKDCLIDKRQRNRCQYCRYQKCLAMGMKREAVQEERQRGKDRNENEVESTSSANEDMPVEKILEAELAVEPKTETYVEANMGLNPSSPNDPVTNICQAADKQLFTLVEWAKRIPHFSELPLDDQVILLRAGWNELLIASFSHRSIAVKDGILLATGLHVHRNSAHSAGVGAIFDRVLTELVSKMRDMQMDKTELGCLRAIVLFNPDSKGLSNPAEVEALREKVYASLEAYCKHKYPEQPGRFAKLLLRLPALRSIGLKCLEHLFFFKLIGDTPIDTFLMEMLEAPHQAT
How it was run: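 CV-1 cells (20,000/well) co-transfected with 10 ng Gal4 DBD (residues 1–147)–mRXRα LBD (residues 218–467) vector, 100 ng UAS-luciferase reporter and 25 ng β-galactosidase vector (pCH110). After 16 h, switched to medium with 5% charcoal-treated FBS and treated for 6 h. Cells washed, lysed, and luciferase and β-galactosidase activities read by chemiluminescence.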

## Cc1cc(O)c(C23CC4CC(CC(C4)C2)C3)cc1-c1ccc(CC(=O)O)cc1Cl
A549; A549, 72 h
  inhibition at 4 µM: 15.9%
[1]
  Activity: inactive
[2]
  Activity: inactive
MIA PaCa-2; MIA PaCa-2, 48 h
  inhibition at 4 µM: 26.8%
PC-3; PC-3, 48 h
  inhibition at 4 µM: 66.7%
Jurkat [3]
  Activity: Active
[4]
  Activity: inactive
[5]
  inhibition: inactive
MDA-MB-468; MDA-MB-468, 48 h
  inhibition at 4 µM: 11.1%
BXPC-3; BXPC-3, 48 h
  inhibition at 4 µM: 49.2%
Jurkat [6]
  Activity: inactive
T47D
  inhibition at 4 µM: 29.1%
SK-OV-3; SK-OV-3, 48 h
  inhibition at 4 µM: 30.3%
[7]
  Activity: inactive

## CC1(C)CC=C(C#Cc2ccccc2)c2cc(/C=C/c3ccc(C(=O)O)cc3)ccc21
[8]
  Activity: Active
[9]
  Activity: Active

## O=C(O)/C=C/c1ccc(-c2ccc(O)c(C34CC5CC(CC(C5)C3)C4)c2)c(Cl)c1
A549
  Activity: Active
MIA PaCa-2
  Activity: Active
PC-3
  Activity: Active
[10]
  Activity: 31%
[11]
  Activity: 17%
[12]
  Activity: 83%
MDA-MB-468
  Activity: Active
BXPC-3
  Activity: Active
[13]
  Activity: 16%
T47D
  Activity: Active
SK-OV-3
  Activity: Active
Jurkat [14]
  Activity: Active

## CCCCCOc1cc2c(cc1-c1cc(/C=C/C(=O)O)ccc1O)C(C)(C)CCC2(C)C
[15]
  Activity: Active
